Bioassay records from PubChem.
Sampled rows, rich in hits. Any-hit rate of the full collection: about 5.4%.
CSC inhib – cancer stem cell inhibition | cancer stem cell-like cells viability, luminescence | inhibition, % at 7.5 µM | 1.1% of 300,000 active; in the data active = inhibition above about 75%; inconclusive = no clear call, values can overlap the other calls; tested in HMLE shEcad cells
T cruzi inh – blocks replication of Trypanosoma cruzi | T. cruzi beta-gal in NIH3T3, luminescence, 90 h | inhibition, % (no concentration beside the values) | 1.4% of 300,000 active | AID 1885;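 active = mean inhibition across valid replicates above about 55%, limit read from the data; inconclusive = mean below that limit but half or more replicates reach it; inactive = mean below it, under half of replicates reach it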;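 also: signal also drops with host cell toxicity which is not excluded here; 0% = plate median of DMSO wells and 100% = zero luminescence signal; higher percent means less beta-gal luminescence so fewer parasites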
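System: mouse NIH/3T3 fibroblasts infected with β-gal-expressing T. cruzi Tulahuen C4 / Input: NIH/3T3 cells, 5,000 per well / Buffer or medium: Low-serum DMEM with 2% FBS / Probe or stimulus: 5000 reporter trypomastigotes per well / Schedule: ≥90 h infection period, 3 h prior cell attachment / Measured by: GalScreen luminescence, 60 min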
aSyn UTR inh – MLPCN primary screen, SNCA 5' untranslated region; alpha-synuclein 5'UTR reporter, inhibitor activity; inhibition, % (tested at 7.5 µM); 0.82% of 300,000 active; AID 1813; in the data active = inhibition above about 60%; inconclusive = no clear call, values can overlap the other calls;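 also: H4 neuroglioblastoma cells stably carrying SNCA 5'UTR luciferase fusion; 0% = DMSO wells and 100% = positive control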
Mdm2-MdmX inh – human Mdm2/MdmX binding inhibition | O15151+Q00987 | SaOS-2 split-luciferase Mdm2/MdmX complementation, luminescence | inhibition, % at 8 µM | 3% of 330,000 active;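 active = inhibition of at least 50% at 8 µM in the primary screen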
Target sequence (O15151 whole entry, looked up): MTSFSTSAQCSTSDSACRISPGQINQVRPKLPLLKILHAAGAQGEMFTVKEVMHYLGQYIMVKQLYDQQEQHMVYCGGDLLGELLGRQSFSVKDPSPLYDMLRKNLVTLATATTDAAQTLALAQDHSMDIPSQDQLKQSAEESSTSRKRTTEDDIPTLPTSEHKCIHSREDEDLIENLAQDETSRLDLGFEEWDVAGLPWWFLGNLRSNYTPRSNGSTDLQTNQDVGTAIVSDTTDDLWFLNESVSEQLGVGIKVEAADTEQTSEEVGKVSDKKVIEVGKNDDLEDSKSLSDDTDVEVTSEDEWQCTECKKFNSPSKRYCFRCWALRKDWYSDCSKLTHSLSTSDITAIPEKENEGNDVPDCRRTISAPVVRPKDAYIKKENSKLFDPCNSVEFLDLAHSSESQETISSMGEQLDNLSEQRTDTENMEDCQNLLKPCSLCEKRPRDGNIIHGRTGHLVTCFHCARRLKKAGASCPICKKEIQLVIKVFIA
Target sequence (Q00987 whole entry, looked up): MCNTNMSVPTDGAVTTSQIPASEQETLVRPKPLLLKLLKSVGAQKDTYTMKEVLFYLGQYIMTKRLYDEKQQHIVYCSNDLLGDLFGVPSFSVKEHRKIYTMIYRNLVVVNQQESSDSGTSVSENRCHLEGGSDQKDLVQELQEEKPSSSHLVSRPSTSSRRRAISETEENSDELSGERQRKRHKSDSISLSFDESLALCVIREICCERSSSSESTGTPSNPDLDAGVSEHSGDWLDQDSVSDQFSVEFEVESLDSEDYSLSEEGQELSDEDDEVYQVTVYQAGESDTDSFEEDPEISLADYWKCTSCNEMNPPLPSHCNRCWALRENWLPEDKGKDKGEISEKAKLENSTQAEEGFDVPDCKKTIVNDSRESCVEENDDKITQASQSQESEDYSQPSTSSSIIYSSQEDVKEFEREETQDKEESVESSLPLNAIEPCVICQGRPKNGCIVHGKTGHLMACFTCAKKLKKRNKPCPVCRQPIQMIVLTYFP
SKKanGAS inh – SKKanGAS growth inhibition | inhibition, % at 7.5 µM | S. pyogenes SKKanGAS, kanamycin growth, BacTiter-Glo, 6 h | 1.3% of 300,000 active | AID 1662;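 active = mean replicate score, as percent of positive control median, at least 50; inconclusive = mean below 50 but one replicate at or above 50; inactive = mean and every replicate below 50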;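 also: strain carries kanamycin resistance gene driven by streptokinase promoter and grows in 40 µg/ml kanamycin; loss of luminescence reflects streptokinase promoter inhibition or plain growth inhibition; 0% = median of DMSO wells and 100% = positive control at its reference dose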
Mdm2 MdmX conf – confirmation of human Mdm2/MdmX interaction inhibitors; inhibition, % at 8 µM; shares compounds with Mdm2-MdmX inh; Mdm2-MdmX binding, luminescent assay; 55% of 10,000 active; AID 489028; in the data active = inhibition above about 40%
Full FLuc ctr – counter-screen for Mdm2/MdmX inhibitors: full-length luciferase. shares compounds with Mdm2-MdmX inh. inhibition, % at 8 µM. 77% of 6,200 active. SaOS-2 full-length luciferase counterscreen, luminescence;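 active = mean inhibition at 8 µM reaching about 37%, which flags the compound as non-specific, limit read from the data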;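 also: p53-null SaOS-2 cells with luciferase driven by a doxycycline-inducible promoter; compound on cells about two nights before reading with doxycycline added after day one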
Numbers without * were called inactive; ? = inconclusive; . = no result given.

SMILES	CSC inhib	T cruzi inh	aSyn UTR inh	Mdm2-MdmX inh	SKKanGAS inh	Mdm2 MdmX conf	Full FLuc ctr
Cc1cccc(NC(=O)Nc2cc(C)cc(C)n2)c1	-11	14	-184	-41	-2	.	.
O=C(NCc1ccncc1)C1CCCCC1	-5	-13	-3	9	-1	.	.
O=C(Nc1ccc([N+](=O)[O-])cc1Br)c1cc2ccccc2nc1Cl	-7	-5	-18	85*	6	13	.
COCCNC(=O)c1ccc(CN2CCC(Cc3ccccc3)CC2)cc1	-10	4	8	-30	-10	.	.
C[C@@H]1C[C@H]2[C@@H]3CCC4=CC(=O)C=C[C@]4(C)[C@@]3(Cl)[C@@H](O)C[C@]2(C)[C@@]1(OC(=O)c1ccco1)C(=O)CCl	31	.	.	37	.	.	.
CCC1CSC(Nc2ccc(C(=O)/C=C/c3ccc(Oc4ccccc4)cc3)cc2)=N1 (configuration not stated)	56	36	-88	55*	35	26	.
C[C@@]12C(=O)OC(=O)[C@]1(C)C1CCC2O1	109*	.	.	99*	.	93*	52*
Cc1nc2ccc([N+](=O)[O-])cc2c(=O)n1Cc1ccc([N+](=O)[O-])cc1	-9	34	17	20	6	.	.
Oc1ccc(F)c2cccnc12	8	-9	-21	4	-17	.	.
CC1CCc2ccccc2N1CC(=O)Nc1cccc(S(=O)(=O)N2CCCC2)c1 (configuration not stated)	.	.	.	18	.	.	.
Cc1cc(OCC(=O)Nc2nnc(C3CC3)s2)ccc1C(C)C	.	.	.	-4	.	.	.
COc1ccc(C(=O)O/N=C(\N)c2ccccc2Cl)cc1OC	-5	10	-45	86*	1	44*	112*
O=c1oc(-c2ccccc2)cc(Cl)c1Cl	26	50	-198	94*	4	81*	3
CCC(=O)/C=C1/Sc2ccccc2N1CC	-3	9	0	2	-4	.	.
CCN(Cc1ccccc1)c1ccc(/C=N/N=C(N)N)cc1	102*	?	94*	98*	1	100*	58*
O=C(Nc1ccc(Cl)cc1)Nc1nnc(CSCc2ccccc2Cl)s1	37	-1	15	61*	-13	15	.
CCC(=O)Nc1ccc(C(=O)Cn2ncc(Cl)c(Cl)c2=O)cc1	?	49	-53	86*	-6	63*	43*
N#C/C(C(=O)NCc1ccccc1)=C1/N=C(NC(=O)c2ccco2)c2ccccc21	15	0	-1	65*	0	10	.
O=C(N/N=C/c1ccco1)c1cccc(N2CCCC2=O)c1	-14	16	-40	12	-8	.	.
Cc1ccc(-c2nn(-c3ccccc3)cc2/C=N/NC(=O)c2ccc(Br)o2)cc1	29	23	-11	83*	38	14	.
CCn1cc(C(=O)NCc2cccc(C(F)(F)F)c2)c(=O)c2ccc(C)nc21	11	-16	17	19	0	.	.
S=C(Nc1cccc(Cl)c1)N(CCCN1CCCC1)Cc1cccn1Cc1ccc(Cl)cc1	96*	53	-21	62*	-21	33	.
O=C1N[C@@H](Cc2ccccc2)C(=O)N2[C@H]1C[C@]1([C@]34C[C@H]5C(=O)N[C@@H](Cc6ccccc6)C(=O)N5[C@H]3N(S(=O)(=O)c3ccccc3)c3ccccc34)c3ccccc3N(S(=O)(=O)c3ccccc3)[C@H]21	0	7	20	3	-1	.	.
Cc1ccc2[nH]cc(C(=O)CCl)c2c1	13	?	6	82*	11	67*	58*
COc1ccc(-c2csc(NC(=S)NC(=O)/C=C/c3ccco3)n2)cc1Br	79*	20	91*	85*	-6	65*	59*
SMILES	CSC inhib	T cruzi inh	aSyn UTR inh	Mdm2-MdmX inh	SKKanGAS inh	Mdm2 MdmX conf	Full FLuc ctr
Cc1cccc(CN2C(=O)/C(=C\c3ccc(C(=O)NCCN4CCOCC4)cc3)Sc3ccccc32)c1	-16	46	5	80*	7	61*	76*
O=C(/C=C/C=C/c1ccccc1)CC1(O)C(=O)N(CCc2ccccc2)c2ccccc21 (configuration not stated)	15	19	-10	53*	24	-1	.
Brc1ccc(-n2cnc(-c3ccccc3)c2)cc1	15	-4	-136	-173	-5	.	.
COc1ccc(C[C@H]2CN3C(=NC[C@@H]3Cc3ccccc3)N2CCNC(=O)c2ccc(C)c(Br)c2)cc1	13	48	7	100*	-1	42*	57*
CCN(CC)C(=O)NC1CC(=O)N(c2ccc(OC)cc2)C1 (configuration not stated)	-18	-16	23	-8	-1	.	.
Cc1ccc(NC(=O)COc2ccccc2C(N)=O)cc1S(=O)(=O)N1CCCCCC1	.	.	.	5	.	.	.
CC(=O)C[C@@H](O)CC(=O)[C@@H]1OC(=O)[C@H](C)CCCCc2ccccc21	.	.	.	4	.	.	.
C[C@H]1O[C@@H](O[C@H]2[C@@H](O)C[C@H](O[C@H]3[C@@H](O)C[C@H](O[C@H]4CC[C@@]5(C)[C@H](CC[C@@H]6[C@@H]5C[C@@H](O)[C@]5(C)[C@@H](C7=CC(=O)OC7)CC[C@]65O)C4)O[C@@H]3C)O[C@@H]2C)C[C@H](O)[C@@H]1O	100*	8	112*	82*	12	75*	15
CCn1cc(C(=O)NCCCN2CCCC(C)C2)c(=O)c2cc(S(=O)(=O)N3CCc4ccccc4C3)ccc21 (configuration not stated)	-5	27	-21	83*	3	33	.
Cc1ccc(COC(=O)c2cc([N+](=O)[O-])ccc2N2CCOCC2)cc1	45	29	68*	71*	0	75*	87*
CN(c1ccccc1)c1ccc(/C=C(\C#N)c2nnc3n2CCCCC3)cc1[N+](=O)[O-]	80*	-11	40	66*	6	34	.
COC(=O)Nc1ccc(S(=O)(=O)N2c3ccccc3CCC2C)cc1 (configuration not stated)	145*	-12	27	58*	4	63*	60*
Cc1ccc2oc(/N=C(\N)NC(=O)C3CC3)nc2c1	50	-28	5	8	-5	.	.
C=CCN1C(=O)/C(=C2/C(=O)N(CC(=O)O)c3ccccc32)S/C1=N/c1nccs1	.	-2	-1	.	9	.	.
CC(C)(CN1CCNCC1)NS(=O)(=O)c1ccc(Cl)cc1	.	.	.	61*	.	25	.
O=C(CNc1ccccc1)N/N=C/c1ccc2c(c1)OCCO2	.	-2	-40	0	0	.	.
COCc1cc(C)nc(OCC(=O)N/N=C/c2ccco2)c1C#N	.	5	34	-13	-6	.	.
COc1cccc(-c2nc(C(=O)NCC3CCCO3)cc3c2[nH]c2ccccc23)c1 (configuration not stated)	30	38	2	65*	35	25	.
Cc1cccc2sc(N(CCCN(C)C)C(=O)CCc3ccccc3)nc12	-14	62*	62*	60*	6	23	.
COc1ccc2nc3oc(C(=O)NC4CCN(Cc5ccccc5)CC4)cc3cc2c1	22	.	.	98*	.	91*	20
CCCCCCN1Cc2ccccc2C1	15	-14	-117	-11	6	.	.
COc1ccccc1-c1sc2ccccc2c1C#Cc1ccc(N(C)C)cc1	38	.	.	-5	.	.	.
